# Results pooled from the literature.
# Lines come from different studies, so protocols differ.
# RET V804M: Proto-oncogene tyrosine-protein kinase receptor Ret (RET, Homo sapiens, UniProt P07949, V804M)
# RET: Proto-oncogene tyrosine-protein kinase receptor Ret (RET, Homo sapiens, UniProt P07949)
# RET V804L: Proto-oncogene tyrosine-protein kinase receptor Ret (RET, Homo sapiens, UniProt P07949, V804L)
# RET M918T: Proto-oncogene tyrosine-protein kinase receptor Ret (RET, Homo sapiens, UniProt P07949, M918T)
Compound,target,test,setting,measurement,result
Nc1ncc(-c2nc(N3CCOCC3)nc(N3CCOCC3)n2)c(C(F)F)n1,RET V804M,"binding, competition with immobilised ligand",10 µM,remaining binding,73%
CC(C)(C)c1cc(C=C(C#N)C#N)cc(Br)c1O,RET,"enzyme activity, inhibitor",0.5 µM,remaining activity,98.2%
N#CC1(c2ccccn2)CCN(Cc2cc(C(=O)O)c(=O)n3ccccc23)CC1,RET V804L,"cell-free assay, competition with immobilised ligand",1 µM,remaining binding,100%
O=C(Cn1cc(C=C2C(=O)NC(=O)NC2=O)c2ccccc21)Nc1ccccc1,RET,"enzyme activity, inhibitor, radiometric",10 µM,remaining activity,110%
Cc1nn(C)cc1-c1nc2c(N3CCN(Cc4ccc(Cl)cc4)CC3)c(Cl)cnc2[nH]1,RET V804L,"binding, competition with immobilised ligand",1 µM,remaining binding,2.1%
Cn1cncc1[C@](O)(COc1ccc(C#N)cc1-c1ccc(OC(F)(F)F)cc1)c1ccc(C#N)cc1,RET M918T,"cell-free assay, competition with immobilised ligand",1 µM,remaining binding,95%
C#Cc1n[nH]c2c(-c3cn([C@@H](C)c4ccccn4)c(=O)[nH]c3=O)cc(F)cc12,RET V804M,"enzyme activity, inhibitor",0.1 µM,inhibition,-0.3%
O=C1NC(=O)N(c2ccccc2)C(=O)C1=CNc1ccc2[nH]c(=O)[nH]c2c1,RET,"enzyme activity, inhibitor, radiometric",10 µM,remaining activity,90.6%
C#Cc1n[nH]c2c(-c3cn([C@@H](C)c4ccccc4)c(=O)[nH]c3=O)cc(F)cc12,RET,"enzyme activity, inhibitor",0.1 µM,inhibition,3.2%
O=C(NCc1ncc(C(F)(F)F)cc1Cl)c1ccc2c(c1)C1(CCS(=O)(=O)CC1)[C@H](C1CC1)N2S(=O)(=O)c1ccc(F)cc1,RET M918T,"cell-free assay, competition with immobilised ligand",1 µM,remaining binding,96%
Cn1cc(-c2cc(F)cc(N3CCn4c(cc5c4CCCC5)C3=O)c2CO)cc(Nc2ccc(N3CCN(C4COC4)CC3)cn2)c1=O,RET,"enzyme activity, inhibitor",0.1 µM,inhibition,11%
